Each block holds one compound with its values, some of them ahead of it.
Experiments:
cells = experiment: Acute toxicity in cells; format: cell-based
full length SHP1 = full length SHP1 (Homo sapiens, UniProt P29350); experiment: In vitro phosphatase activity assay, phospho-peptide substrate, Malachite Green; format: biochemical; settings: data not shown
full length SHP2 = molecular target: T1, full length SHP2 (Homo sapiens, UniProt Q06124); experiment: In vitro phosphatase activity assay, phospho-peptide substrate, Malachite Green; format: biochemical; settings: for inhibition of SHP2 phosphatase activity (qualitative): phospho-peptide substrate
T1 sequence (Q06124 1-593): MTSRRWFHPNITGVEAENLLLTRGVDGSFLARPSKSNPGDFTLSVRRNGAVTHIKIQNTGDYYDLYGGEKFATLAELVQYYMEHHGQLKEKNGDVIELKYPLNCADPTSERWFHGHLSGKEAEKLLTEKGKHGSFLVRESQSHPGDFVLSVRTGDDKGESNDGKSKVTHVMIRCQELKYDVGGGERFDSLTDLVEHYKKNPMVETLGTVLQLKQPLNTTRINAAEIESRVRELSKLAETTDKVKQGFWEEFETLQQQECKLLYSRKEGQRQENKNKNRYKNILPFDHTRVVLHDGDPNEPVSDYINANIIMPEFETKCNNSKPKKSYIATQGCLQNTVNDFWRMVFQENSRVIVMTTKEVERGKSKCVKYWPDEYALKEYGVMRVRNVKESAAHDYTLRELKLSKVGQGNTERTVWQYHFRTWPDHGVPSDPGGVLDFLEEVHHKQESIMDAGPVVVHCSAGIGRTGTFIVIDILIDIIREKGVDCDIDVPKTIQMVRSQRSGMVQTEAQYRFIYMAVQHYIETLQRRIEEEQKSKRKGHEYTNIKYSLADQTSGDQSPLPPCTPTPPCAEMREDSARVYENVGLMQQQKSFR
Summary of the method: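 Purified full-length SHP2 (0.1 μg) was preincubated with test compound for 30 min at room temperature in 25 mM Tris-HCl pH 7.4, 50 mM NaCl, 5 mM DTT, 2.5 mM EDTA. Phospho-peptide (also an N-SH2 activator) was added to 50 µM final and incubated 30 °C, 30 min. Freed phosphate was read by Malachite Green at OD620. Lineweaver-Burk used 0, 10, 20 μM; mean ± SD, three experiments.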

[1] = test system: SHP2 (full length WT, E76K, PTP domain); experiment: Phosphatase assay with pNPP as the substrate; format: biochemical; settings: 1 at 10 μM; any form of SHP2 protein
Summary of the method: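 SHP2 enzyme (0.1 μg; full-length WT, E76K or PTP domain) was incubated with test compound for 15 min at 37 °C in 25 mM Tris-HCl pH 7.4, 50 mM NaCl, 5 mM DTT, 2.5 mM EDTA. pNPP was added to 0.9 mg/ml final and incubated a further 15 min at 37 °C. Read-out was OD405. Three independent experiments.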

H661 cells = experiment: Cell cycle analysis, propidium iodide staining and FACS; format: cell-based, human; settings: 10 and 20 μM, 24 hours
Summary of the method: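 H661 cells (PTPN11 N58S/+) were treated with test compound at 0, 10 or 20 μM, stained with propidium iodide and analysed by FACS. Profiles are representative of three independent experiments.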

His-tagged SHP2 = molecular target: T2, His-tagged SHP2 (Homo sapiens, UniProt Q06124); experiment: Thermal shift assay; format: binding; settings: 5, 10, 60 µM
T2 sequence (Q06124 1-593): T1 sequence (Q06124 1-593)
Summary of the method: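 His-tagged SHP2 (1 µg) in 50 mM Tris-HCl pH 8.0, 500 mM NaCl, 50 mM imidazole was mixed with 5x Sypro Orange stock, 20 µl reaction. Test compound in DMSO was added to 5, 10 or 60 µM final; 1% DMSO served as control. Samples were heated 22–95 °C in 1 °C steps every 50 sec, and Tm was taken from melting curves. Mean ± SD of three independent experiments.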

[2] = test system: myeloid progenitors from PTPN11 E76K/+ mice; experiment: Colony-forming unit assay, mouse bone marrow cells; format: cell-based; settings: GM-CSF 1.0 ng/mL, 7 days, vs WT control cells
Summary of the method: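 Bone marrow from Ptpn11E76K/+/Mx1-Cre+ and Ptpn11+/+/Mx1-Cre+ mice was plated at 2×10^4 cells/mL in 0.9% methylcellulose IMDM (30% FBS, glutamine, β-mercaptoethanol, GM-CSF 1.0 ng/mL) with graded test compound or DMSO. Cultures ran 7 days at 37 °C in 5% CO2. Myeloid colonies (CFU-GM, CFU-M) were counted and normalized to WT DMSO colonies. Mean ± SD of three independent experiments.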

H661 cells (PTPN11 N58S) = experiment: Lung cancer cell proliferation; format: cell-based, human; settings: 48 hours, dose-dependent; more sensitive than H596
Summary of the method: (§1)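 Human lung cancer H661 (PTPN11 N58S/+) and H596 (WT PTPN11) cells were exposed to graded test compound for 48 hours, with DMSO controls. Cell number was measured by One Solution Cell Proliferation Assay kit. Three experiments; mean ± SD of triplicates from one representative experiment.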

[3] = molecular target: T3, full length WT SHP2 GST-fusion protein (Homo sapiens, UniProt Q06124); experiment: Fluorescence titration; format: binding; settings: SHP2 3.0 µM, dose-dependent
T3 sequence (Q06124 1-593): T1 sequence (Q06124 1-593)
Summary of the method: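 GST-fusion full-length WT SHP2 was held at 3.0 μM in 20 mM Tris-HCl, pH 7.5, and titrated with rising test compound. Excitation was 295 nm and emission was read 360–500 nm. Inhibitor-alone fluorescence was subtracted. Relative intensity was plotted against log molar concentration. Three independent experiments; mean ± SD of triplicates from one representative run.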

H596 cells (WT PTPN11) = experiment: Lung cancer cell proliferation; format: cell-based, human; settings: 48 hours, dose-dependent
Summary of the method: as §1

Ba/F3 cells [4] = experiment: IL-3 dependent cell proliferation; format: cell-based, murine; settings: IL-3 1.0 ng/mL, 48 hours
Summary of the method: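 Cell numbers were read 48 hours after treatment with the One Solution Cell Proliferation Assay kit. Three experiments; mean ± SD of triplicates from one representative experiment.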

Ba/F3 cells [5] = experiment: IL-3-induced signaling, immunoblotting of p-Erk, p-Akt, p-Jak2, p-Stat5; format: cell-based, murine; settings: 4 hours pretreatment, IL-3 2.0 ng/mL, dose-dependent
Summary of the method: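 Ba/F3 cells were starved overnight in serum- and cytokine-free RPMI1640, given test compound for 4 h, then stimulated with IL-3 2 ng/mL. Stimulation was 10 min for the dose series, or a time course at 20 µM. Cells were lysed in RIPA with NaF, Na3VO4 and protease inhibitors. 50 μg protein per lane went through SDS-PAGE and phospho-antibody immunoblotting with ECL. Blots were reprobed for total proteins. Three independent experiments.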

[6] = test system: mouse embryonic fibroblasts (WT, PTPN11 knockout, PTPN11 E76K/+); experiment: MEF proliferation; format: cell-based; settings: 6 μM
Summary of the method: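 Ptpn11 fl/fl and +/+ MEFs were infected with adeno-Cre, then treated with test compound at 6 μM or DMSO. Growth was measured at 24, 48 and 72 h with the One Solution Cell Proliferation kit, and SHP2 loss was confirmed by immunoblot. Ptpn11 E76K/+ and +/+ MEFs at 6 μM were counted with the same kit. Three experiments; mean ± SD of triplicates from one representative.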

[7] = test system: myeloid blasts from JMML patients with the PTPN11 E76K/+ mutation; experiment: Colony-forming unit assay, JMML patient cells; format: cell-based, human; settings: GM-CSF 1.0 ng/mL, 14 days

Sequence of full length SHP1 (P29350 whole entry): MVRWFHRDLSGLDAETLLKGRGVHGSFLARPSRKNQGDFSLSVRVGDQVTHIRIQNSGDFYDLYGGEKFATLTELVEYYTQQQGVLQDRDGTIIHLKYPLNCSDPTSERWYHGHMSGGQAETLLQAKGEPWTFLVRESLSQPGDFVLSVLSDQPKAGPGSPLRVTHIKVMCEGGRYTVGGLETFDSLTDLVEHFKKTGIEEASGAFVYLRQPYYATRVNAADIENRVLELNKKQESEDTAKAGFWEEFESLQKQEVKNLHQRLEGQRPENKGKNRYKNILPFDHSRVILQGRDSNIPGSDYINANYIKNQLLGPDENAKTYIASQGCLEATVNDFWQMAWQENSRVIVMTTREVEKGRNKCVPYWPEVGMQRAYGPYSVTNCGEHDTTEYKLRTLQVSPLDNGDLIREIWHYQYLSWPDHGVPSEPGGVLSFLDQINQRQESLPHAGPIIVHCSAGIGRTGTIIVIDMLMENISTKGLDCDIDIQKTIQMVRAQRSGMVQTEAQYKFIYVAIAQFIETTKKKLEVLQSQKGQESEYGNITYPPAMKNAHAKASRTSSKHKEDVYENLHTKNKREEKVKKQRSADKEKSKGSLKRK

SMILES: CCOc1cc(O)c(C(=O)/C=C/c2ccc(Cl)cc2Cl)cc1CN1CCCCC1 [LY1]
toxicity in cells (cells): acute toxicity in cells

SMILES: CCOc1cc(O)c(C(=O)/C=C/c2ccc(Cl)cc2Cl)cc1CN1C[C@@H](O)C[C@@H]1C(C)=O [LY7]
toxicity in cells (cells): acute toxicity in cells

Continued, in another order:

inhibition of SHP2 phosphatase activity (qualitative) (full length SHP2): good effects on SHP2
SMILES: CCOc1cc(O)c(C(=O)/C=C/c2ccc(Cl)cc2Cl)cc1CN(CC)CC [LY3]
inhibition of SHP1 relative to SHP2 (qualitative) (full length SHP1): inhibited the SHP1 phosphatase to a similar extent

inhibition of SHP2 phosphatase activity (qualitative) (full length SHP2): good effects on SHP2
SMILES: CCOc1cc(O)c(C(=O)/C=C/c2ccc(Cl)cc2Cl)cc1CN1CCNCC1C (stereo not drawn) [LY5]
inhibition of SHP1 relative to SHP2 (qualitative) (full length SHP1): inhibited the SHP1 phosphatase to a similar extent

effect on capability of SHP2 to dephosphorylate pNPP [1]: did not affect
shift in melting temperature (Tm) (His-tagged SHP2): dose-dependent right shifts
quenching of SHP2 fluorescence [3]: strong quenching
type of inhibition (Lineweaver-Burk plot) (full length SHP2; 0, 10, 20 μM, Vmax decreased, Km increased): mixed type inhibitor
inhibitory function in presence of Triton X-100 (full length SHP2; 0.001% Triton X-100 in assay buffer): not decreased
inhibition of SHP2 in presence of Triton X-100 (full length SHP2; 0.01% Triton X-100): diminished
1/SHP2 binding after extensive washing of enzyme-inhibitor complex (full length SHP2; washing): stable
SMILES: CCOc1cc(O)c(C(=O)/C=C/c2ccc(Cl)cc2Cl)cc1CN1CCC=C(n2c(=O)[nH]c3ccccc32)C1 [compound 1, (E)-1-(1-(5-(3-(2,4-dichlorophenyl)acryloyl)-2-ethoxy-4-hydroxybenzyl)-1,2,5,6-tetrahydropyridin-3-yl)-1H-benzo[d]imidazol-2(3H)-one]
cell cycle change (H661 cells): pronounced G2/M arrest
inhibition of colony-forming capability of SHP2 E76K-expressing progenitors [2]: much more sensitive than control cells
proliferation of H661 cells (H661 cells (PTPN11 N58S)): inhibited proliferation
proliferation of H596 cells (H596 cells (WT PTPN11)): inhibited proliferation
cell growth (Ba/F3 cells [4]): significantly suppressed cell growth
IL-3-induced activation (phosphorylation) of Erk, Akt, Jak2, Stat5 (Ba/F3 cells [5]): inhibited
inhibition of SHP2 phosphatase activity (qualitative) (full length SHP2): most active compound among the remaining compounds
cell growth of PTPN11 E76K/+ MEFs [6]: significantly decreased cell growth
proliferation of WT MEFs ([6]; 24, 48, 72 hours): markedly decreased
proliferation of PTPN11-depleted MEFs ([6]; PTPN11 knockout): did not show a significant effect
colony formation of JMML myeloid blasts [7]: exquisitely sensitive

From publication PMC6467801 (Journal of medicinal chemistry, 2018)
